CTSL1 counter: Fasciola hepatica cathepsin L1 inhibitors, primary screen, counter-screen for PFM18AAP inhibitor project, biochemical, QFRET, fluorogenic peptide substrate. recombinant F. hepatica cathepsin L1, Z-Leu-Arg-MCA fluorescence. inhibition, % at 5.96 µM. 300,000 compounds, 0.49% hits. AID 1906, 2009;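 active = inhibition above the mean of all tested compounds plus 3 SD, set per screening campaign, cut at about 17% in these data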;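 also: 0% = plate median of test compound wells and 100% = 1 µM Z-Phe-Ala-diazomethylketone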
NS3 helicase inh: inhibitors of HCV NS3 helicase, primary screen, biochemical, Cy5 molecular beacon fluorescence; Hepatitis C virus NS3 helicase; NS3 helicase DNA unwinding; inhibition, % at 10.9 µM; 290,000 compounds, 0.56% hits;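 active = inhibition above the mean of all tested compounds plus 3 SD, set per campaign, cut at about 35% in these data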;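 also: 0% = DMSO wells and 100% = thioflavine S control wells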
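Compound dosing – single dose, 10.9 µM nominal final, DMSO 0.8% final · System – NS3 helicase fragment of HCV · Buffer or medium – MOPS pH 6.5, MgCl2, DTT, Tween20, BSA · Signal – Cy5 beacon fluorescence read at start and 1 h · Also added – annealed dual-labelled DNA beacon duplex, ATP-started · Schedule – 1 h at 25 °C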
EBNA-1 inh: EBNA-1 DNA-binding inhibitors, primary screen, biochemical, fluorescence polarization; AID 1950, 2009; inhibition, % at 14.8 µM; 300,000 compounds, 0.34% hits; in the data active = inhibition above about 28%
ZTA counter: ZTA (EBV) inhibition in EBNA-1 counter-screen. P03206. ZTA-DNA binding, fluorescence polarization. inhibition, % at 11 µM. 320,000 compounds, 0.15% hits; in the data active = inhibition above about 33%
Target sequence (P03206 whole entry, looked up): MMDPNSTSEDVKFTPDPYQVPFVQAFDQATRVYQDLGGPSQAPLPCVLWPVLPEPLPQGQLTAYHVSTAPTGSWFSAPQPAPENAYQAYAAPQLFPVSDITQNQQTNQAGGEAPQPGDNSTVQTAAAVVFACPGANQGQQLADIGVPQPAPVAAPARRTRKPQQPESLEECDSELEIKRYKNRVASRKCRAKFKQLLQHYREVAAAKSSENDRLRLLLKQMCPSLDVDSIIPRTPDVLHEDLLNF
Zta DNA confirm: EBV Zta binding to ZRE DNA, inhibitors, confirmation, biochemical, fluorescence polarization, triplicate; shares compounds with ZTA counter; inhibition, % at 11.1 µM; 320 compounds, 30% hits; AID 2361, 2010;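 active = mean inhibition across triplicate runs above the hit threshold derived for the original primary screen, cut at about 33% in these data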;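 also: 0% = Zta with DMSO and 100% = wells lacking Zta protein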
EBNA-1 counter: EBNA-1 DNA-binding inhibition, counter-screen for ZTA inhibitor project, biochemical, fluorescence polarization; shares compounds with ZTA counter; inhibition, % at 14.8 µM; 320 tested, under 10 active; call rule not given here
The depositor's hits bear a star; x = not tested or not shown; + = active, no number. This is a sample that favours compounds with a hit; in the whole collection about 1.4% have one here.

SMILES	CTSL1 counter	NS3 helicase inh	EBNA-1 inh	ZTA counter	Zta DNA confirm	EBNA-1 counter
COc1ccc(NC(=O)c2ccc(NC(=O)c3cccs3)cc2)cc1	1	17	4	-13	x	x
Cc1ccc(N(CC(=O)Nc2ccc(-c3nc4ccc(C)cc4s3)cc2)S(C)(=O)=O)cc1	1	10	0	27	x	x
O=C(N/N=C\c1c(O)ccc2ccccc12)c1cncc(Br)c1	7	17	8	-2	x	x
CC1(C)CC(=O)C2=C(C1)OC(N)=C(C#N)C2c1ccccc1[N+](=O)[O-] (centres undefined)	-1	-8	2	129*	3	-12
C#CCOCCOCCOCCNc1nc(N2CCN(C(=O)CCCCCCCCCCNC(=O)[C@@H](CCSC)n3cc(CCO)nn3)CC2)nc(N2CCN(C(=O)CCCCCCCCCCNC(=O)[C@H](CCCN=C(N)N)n3cc(C[C@@H](C)CC)nn3)CC2)n1	4	x	12	141*	62*	-2
Cc1c(CC(=O)N[C@@H](CCCNC(N)=O)C(=O)O)c(=O)oc2cc3oc4c(c3cc12)CCCC4	2	22	2	-12	x	x
O=C(c1ccco1)c1cn(CC(=O)N2CCCCCC2)c2ccccc12	-1	-7	-3	0	x	x
COc1cc(C#Cc2c(-c3cncn3C)n(C)c3ccc(-c4cnc(OC)nc4)cc23)cc(OC)c1	x	x	x	38*	5	-2
Cc1nnc2c3ccccc3c(-c3ccccc3)nn12	-1	-1	16	14	x	x
C#CCOCCOCCOCCNc1nc(N2CCN(C(=O)CCCCCCCCCCNC(=O)Cn3cc(CCCCCN)nn3)CC2)nc(N2CCN(C(=O)CCCCCCCCCCNC(=O)Cn3cc(C[C@@H](C)O)nn3)CC2)n1	-2	x	1	46*	20	0
C#CCOCCOCCOCCNc1nc(N2CCN(C(=O)CCCCCCCCCCNC(=O)[C@H](CCCCN)n3cc(C)nn3)CC2)nc(N2CCN(C(=O)CCCCCCCCCCNC(=O)[C@@H]([C@H](C)O)n3cc(C)nn3)CC2)n1	4	x	12	40*	3	2
C#CCOCCOCCOCCNc1nc(N2CCN(C(=O)CCCCCCCCCCNC(=O)[C@H]([C@@H](C)CC)n3cc(CCCCN=C(N)N)nn3)CC2)nc(N2CCN(C(=O)CCCCCCCCCCNC(=O)[C@@H]([C@H](C)O)n3cc(C)nn3)CC2)n1	-1	x	4	68*	61*	1
C#CCOCCOCCOCCNc1nc(N2CCN(C(=O)CCCCCCCCCCNC(=O)[C@H](CCCCN)n3cc(CCO)nn3)CC2)nc(N2CCN(C(=O)CCCCCCCCCCNC(=O)[C@H](CCCCN)n3cc(C[C@@H](C)CC)nn3)CC2)n1	1	x	13	55*	81*	7
CCc1ccc2nc(N(CCCN(C)C)C(=O)c3ccc(S(=O)(=O)N4CCCc5ccccc54)cc3)sc2c1	0	-47	2	37*	7	0
C#CCOCCOCCOCCNc1nc(N2CCN(C(=O)CCCCCCCCCCNC(=O)[C@H](CCCCN)n3cc(C)nn3)CC2)nc(N2CCN(C(=O)CCCCCCCCCCNC(=O)[C@H](CCCN=C(N)N)n3cc(C[C@@H](C)CC)nn3)CC2)n1	-4	x	-2	51*	47*	-3
CCOC(=O)C(Cc1ccc(NC(=O)/C(=C/c2ccc(OC(C)=O)cc2)NC(C)=O)cc1)N1C(=O)c2ccccc2C1=O (centres undefined)	2	-16	4	13	x	x
COC(=O)c1ccc(NC(=O)c2ccc(NC(=O)c3ccco3)cc2)cc1	-5	-18	7	39*	49*	23
O=C(CCCN1C(=O)/C(=C\c2ccco2)SC1=S)Nc1ccc(O)cc1C(=O)O	0	17	12	53*	0	2
COc1cc(/C=C2\S/C(=N/S(=O)(=O)Cc3ccccc3)NC2=O)c([N+](=O)[O-])cc1OC	2	24	13	39*	8	11
Fc1ccc(/C=N/NC2=Nc3cccc4cccc2c34)cc1	1	-25	0	179*	-3	4
CCN(CC)CCOC(=O)c1ccc(N/C=C(/C#N)c2nc(-c3cccc(OC)c3)cs2)cc1	2	-79	-2	40*	3	-13
COc1ccc(CNC(=O)C2CCN(c3nnc(N4CCCC4=O)s3)CC2)cc1	-2	-13	5	0	x	x
NC(=O)CC(c1ccccc1)c1ccco1 (centres undefined)	1	-2	-12	-5	x	x
CCC(C)(C)NC(=O)CSc1nc(Cc2ccccc2)nc2ccccc12	x	-7	x	x	x	x
CC(=O)c1ccc(NC(=O)c2ccc(NC(=O)c3ccco3)cc2)cc1	-2	-15	15	16	x	x
SMILES	CTSL1 counter	NS3 helicase inh	EBNA-1 inh	ZTA counter	Zta DNA confirm	EBNA-1 counter
O=C(Nc1ccc(F)cc1)Nc1ccccc1F	1	8	4	-2	x	x
Nc1ccc(N2CCOCC2)c2nonc12	32*	5	-3	55*	2	7
O=C(CCCCCN1C(=O)CCC1=O)Nc1ccc2c(c1)OCCO2	-3	4	-12	34*	1	-1
CC1CCCC(NC(=O)COC(=O)c2cccc(S(=O)(=O)N3CCCCC3)c2)C1C (centres undefined)	x	x	x	41*	0	8
NS(=O)(=O)c1ccc(NC(=O)c2cccc(N3C(=O)c4ccccc4C3=O)c2)cc1	1	-59	-2	61*	58*	-1
CNC(=O)c1ccccc1NC(=O)c1cccc(S(=O)(=O)N2CCCCC2)c1	-1	-9	0	20	x	x
C=CCn1c(SCC(=O)N2CCOCC2)nc2sc3c(c2c1=O)CCCC3	6	-9	5	3	x	x
C[C@H]1CCC(=O)N([C@H](COc2ccccc2)Cc2ccccc2)CC1	3	-3	14	40*	4	3
COc1ccc(Sc2nc3ccccc3n3c(C(F)(F)F)nnc23)cc1	3	0	7	47*	-4	-3
Cc1ccc(C(c2sc3nc(C)nn3c2O)N2CCN(C(=O)c3ccco3)CC2)cc1 (centres undefined)	1	0	0	-15	x	x
O=C(NCCCN1CCOCC1)c1ccc(/C=C2\Oc3ccccc3N(Cc3ccccc3F)C2=O)cc1	2	-78	-1	48*	14	-6
CC1(C)Cc2c(sc(NC(=O)COc3cccc4ccccc34)c2C#N)C(C)(C)N1	-2	-53	5	48*	51*	-5
c1coc(-c2nnc(-c3ccco3)nn2)c1	23*	35	5	37*	33*	-8
Nc1ccc2c(c1)C(=O)C(=O)c1ccccc1-2	112*	9	-8	58*	65*	-11
O=C(Oc1ccc(/C=N/Nc2ccccc2)cc1)c1ccccc1	4	-9	-14	-3	x	x
C#CCOCCOCCOCCNc1nc(N2CCOCC2)nc(N2CCN(C(=O)[C@H](CCCCN)n3cc([C@@H](N)CO)nn3)CC2)n1	8	-1	12	168*	-4	-3
O=C(COc1ccc(S(=O)(=O)NC2CCCCC2)cc1Cl)NCC1CCCO1 (centres undefined)	1	3	4	152*	12	0
COc1ccc(CC(NC(C)=O)C(=O)NC2CCN(c3c(Cc4ccccc4)c(C)nc4ncnn34)CC2)cc1OC (centres undefined)	1	-4	-5	-9	x	x
CCOc1ccccc1NC(=O)CCc1nnc2ccc(N3CCC(C)CC3)nn12	-2	-1	0	1	x	x
CCNc1ccc2noc3c2c1C(=O)c1ccccc1-3	3	21	-3	63*	19	9
COc1ccc(C(=O)Nc2ccc(C(=O)Nc3cccnc3)cc2)cc1	-1	2	11	52*	23	7
CN(C)c1ccc(C=Nc2ccccc2)cc1	1	8	2	-4	x	x
COc1cc(C)c2c(c1C=O)Oc1c(c(C)c(O)c3c1C(O)OC3=O)OC2=O (centres undefined)	-2	30	-5	67*	63*	11
CCCCNC(=S)N1CCN(C(c2ccccc2)c2ccccc2)CC1	0	-2	9	43*	12	10
CN=C(c1ccco1)n1c(=S)nc(-c2ccco2)n(C)c1=S	1	3	-1	-9	x	x
